Results reported in the EternaBench riboswitch data.

Tests used:
MS2 coat protein [1] = test: apparent Kd, MS2 coat protein; higher = weaker binding; RNA-MaP array; theophylline 2 mM where present
In short: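 In 100 mM Tris-HCl pH 7.5, 80 mM KCl, 4 mM MgCl2, BSA, DTT, yeast tRNA and Tween-20, SNAP-549-labelled MS2 coat protein was titrated from 0.7 or 1.5 nM, doubling to 3 µM, over designs transcribed by stalled E. coli RNA polymerase on Illumina sequencing-chip clusters. This was done first without ligand, then with ligand held constant. After green signal was normalised to red-channel RNA signal and control-cluster median Fmax, the apparent Kd was taken as the median of filtered per-cluster binding-curve fits.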

MS2 coat protein [2] = test: apparent Kd, MS2 coat protein; higher = weaker binding; RNA-MaP array
In short: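 For each design, the apparent Kd is the median of binding-curve fits across its clusters. Designs measured on fewer than 10 clusters were dropped. The RNAs were transcribed from sequenced DNA templates on an Illumina sequencing chip and incubated at room temperature, with or without input ligand, with fluorescently labeled MS2 coat protein at 1.5 nM to 3 μM.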

[3] = designed as: OFF switch for theophylline, no ligand
[4] = ligand present: theophylline, designed as: OFF switch for theophylline
[5] = designed as: ON switch for theophylline, no ligand
[6] = ligand present: theophylline, designed as: ON switch for theophylline
[7] = designed as: OFF switch for flavin mononucleotide, no ligand
[8] = ligand present: flavin mononucleotide, designed as: OFF switch for flavin mononucleotide
[9] = designed as: ON switch for flavin mononucleotide, no ligand
[10] = ligand present: flavin mononucleotide, designed as: ON switch for flavin mononucleotide
[11] = designed as: OFF switch for tryptophan, no ligand
[12] = ligand present: tryptophan, designed as: OFF switch for tryptophan

“AUACCUAGUGAGUCGUGUUUCUUUUCAGAUACCAGACUUUUCGUUGUCCCUUGGCAGCUGUUUUACAUGAGGAUCACCCAUGUUG” was tested, and the “apparent Kd” value (MS2 coat protein [1]; [3]) was 15.7 nM and the “apparent Kd” value (MS2 coat protein [1]; [4]) was 23.6 nM.

With “AUCAUGUAAUCAGAUACCAGACAUCUUUUAAUACAUAUUACAUGAGGAUCACCCAUGUUGGUCCCUUGGCAGCUGAAAUAUUUUU” the “apparent Kd” value (MS2 coat protein [1]; [5]) was 197 nM and the “apparent Kd” value (MS2 coat protein [1]; [6]) was 86.8 nM.

In the case of “AUCGUACCUAAUGAUACCAGCAAGUGAUCAUAACAUGAGGAUCACCCAUGUAAUCAGUGAUGCCCUUGGCAGCAUAAUCGAUACA”, the “apparent Kd” value (MS2 coat protein [1]; [5]) is reported as 146 nM and the “apparent Kd” value (MS2 coat protein [1]; [6]) is reported as 88 nM.

In the case of “AUCGUACCUGAGGAUACCAGCAUGUGAUCAUAACAUGAGGAUCACCCAUGUAAUCAGUGAUGCCCUUGGCAGCUUGGUCGGUACA”, the “apparent Kd” value (MS2 coat protein [1]; [5]) is reported as 51.6 nM and the “apparent Kd” value (MS2 coat protein [1]; [6]) is reported as 26.4 nM.

With “AUCUCGUUCAAUAUACCGCCUUGACUAGAUACCAGCAUGGACCCAUGCCCUUGGCAGCUGGACAUGAGGAUCACCCAUGUUUCAG” the “apparent Kd” value (MS2 coat protein [1]; [5]) was 12.4 nM and the “apparent Kd” value (MS2 coat protein [1]; [6]) was 14.6 nM.

“AUGUCGUUGAAUACAGCGGCAUGGAGUGAUACCAGAAUGAUCAAAUUCCCUUGGCAGCAUCACAUGAGGAUCACCCAUGUUCGAU” was tested, and the “apparent Kd” value (MS2 coat protein [1]; [5]) was 29.1 nM and the “apparent Kd” value (MS2 coat protein [1]; [6]) was 34.3 nM.

With “CAGCCUGGUUGGUAAAUCCCUCAUCGUGAUACCAGUCGAGUGAUCGACCCUUGGCAGCACAUGAGGAUCACCCAUGUGCUCGUAU” the “apparent Kd” value (MS2 coat protein [1]; [3]) was 25.1 nM and the “apparent Kd” value (MS2 coat protein [1]; [4]) was 23.1 nM.

In the case of “UGAGGUAAGGAGAAGGUCCAACGAUGAAUUUAGGAAGGAUAUCCAACAUGAGGAUCACCCAUGUAAGGGUGCCCGAAGUCAGGA”, the “apparent Kd” value (MS2 coat protein [2]; [7]) is reported as 133 nM and the “apparent Kd” value (MS2 coat protein [2]; [8]) is reported as 178 nM.

With “UGAGUCUAAGGAUAUGCUGCCGACAACAUGAGGAUCACCCAUGUCUUUCGUUGUUCGCCGGCAGAAGGUAGCAAUU” the “apparent Kd” value (MS2 coat protein [2]; [7]) was 561 nM and the “apparent Kd” value (MS2 coat protein [2]; [8]) was 262 nM.

In the case of “UGCCUAUACCGAGGAUAUUACGUCAGAUGUGUGUAAGAAGGCGGGUUCCGAUCAACAUGAGGAUCACCCAUGUAUCUUUACGGC”, the “apparent Kd” value (MS2 coat protein [2]; [9]) is reported as 24.5 nM and the “apparent Kd” value (MS2 coat protein [2]; [10]) is reported as 8.72 nM.

With “UGGAAUGUGCAAGGAUAUUGGCGGUGUGGAAUAGAAUCACUCGAACAUGAGGAUCACCCAUGUUGCAAGAAGGUGCGGGAACGA” the “apparent Kd” value (MS2 coat protein [2]; [7]) was 38.2 nM and the “apparent Kd” value (MS2 coat protein [2]; [8]) was 33.5 nM.

In the case of “UGGAGAUAGACGGCCGCCACUAACAUGAGGAUCACCCAUGUCGUCACGAAUGGAUGGCCCUAGAAUAGGACCGGGUCCGGAUUCA”, the “apparent Kd” value (MS2 coat protein [2]; [11]) is reported as 33.6 nM and the “apparent Kd” value (MS2 coat protein [2]; [12]) is reported as 34.8 nM.

For “UGGCCGUAGAAGAAGGAGGACACCGUUUUGUCACGGACAUGAGGAUCACCCAUGUAGAUAAUUGCCUAGGAUAUUCGCUCAUUU”, the “apparent Kd” value (MS2 coat protein [2]; [9]) was 15.9 nM and the “apparent Kd” value (MS2 coat protein [2]; [10]) was 7.52 nM.

“UGGGAACGAGGAUAUACAUGAGGAUCACCCAUGUUCAAGAUUCGGGUAUAAUGCCUCAGUAGAAGGCGUAAGCA” was tested, and the “apparent Kd” value (MS2 coat protein [2]; [7]) was 107 nM and the “apparent Kd” value (MS2 coat protein [2]; [8]) was 108 nM.

With “UGGUCAGAUGUAAGGAUAUUCGCUCUAAUUUCUCAGAAGAAGGUACAUGAGGAUCACCCAUGUAAUAAAGAAAA” the “apparent Kd” value (MS2 coat protein [2]; [7]) was 9.38 nM and the “apparent Kd” value (MS2 coat protein [2]; [8]) was 19.6 nM.

With “UGGUGGAAGACAUGAGGAUCACCCAUGUUCGUAGAUGCCGAGCAGGAUAUUAGAUCAUAAACCAGUAAGAAGGGCUGAGUGUCU” the “apparent Kd” value (MS2 coat protein [2]; [9]) was 31.8 nM and the “apparent Kd” value (MS2 coat protein [2]; [10]) was 26.1 nM.

For “UGUCGAUGAUCCAAGGAUAUAUGGAUGCUGACAUGAGGAUCACCCAUGUCCCGAGAAAUCAUUAAAUAGAAGGUGGGCUAUGGCAA”, the “apparent Kd” value (MS2 coat protein [2]; [9]) was 45.9 nM and the “apparent Kd” value (MS2 coat protein [2]; [10]) was 21.2 nM.

For “UGUUGGGAAACAGGAUAUGAGCUUAAAGCACAAGGGAUUCGCACAUGAGGAUCACCCAUGUAACGUCAGAAGGGUUUGUUUGUA”, the “apparent Kd” value (MS2 coat protein [2]; [7]) was 51.2 nM and the “apparent Kd” value (MS2 coat protein [2]; [8]) was 42.2 nM.

For “UUAAAGGCACCUCAUGGGACUAUAAACCCGCGAGGACCGGUACGGCCGCCACUCGAAUAUCAACAUGAGGAUCACCCAUGUGGUU”, the “apparent Kd” value (MS2 coat protein [2]; [11]) was 21.8 nM and the “apparent Kd” value (MS2 coat protein [2]; [12]) was 48.5 nM.

With “UUACCAGCAGGAUAUUCAUCUGUUAACAUGAGGAUCACCCAUGUCUCGUGAUCGAACUAGGAAGAAGGGCUUAUAC” the “apparent Kd” value (MS2 coat protein [2]; [7]) was 74.4 nM and the “apparent Kd” value (MS2 coat protein [2]; [8]) was 77.3 nM.

With “UUACGGCAAGGAUAUACAUGAGGAUCACCCAUGUACUCUUUAUAAAUUAGUCAGCAUGGUAGAAGGUGCCGCUA” the “apparent Kd” value (MS2 coat protein [2]; [7]) was 9.04 nM and the “apparent Kd” value (MS2 coat protein [2]; [8]) was 11 nM.

For “UUAUGUCGGUAGGAUAUUAGACGUGGUUAUACGUAAGAAGGACCAACAUGAGGAUCACCCAUGUGAGAUAGUUC”, the “apparent Kd” value (MS2 coat protein [2]; [7]) was 14.4 nM and the “apparent Kd” value (MS2 coat protein [2]; [8]) was 24.7 nM.

With “UUCUGUUCCAAGAAGGUCAAAAUUGAUGCCUCUGAAGGAUAUUGGACAGCCAAGGUCUGUGACAUGAGGAUCACCCAUGUUCAG” the “apparent Kd” value (MS2 coat protein [2]; [9]) was 6.72 nM and the “apparent Kd” value (MS2 coat protein [2]; [10]) was 6.14 nM.

For “UUGCUAACAGUAGGAUAUUCAAAACAGCGUGAGGAAGAAGGACUAGCGACUUCGUGACAUGAGGAUCACCCAUGUGUAAGGCCA”, the “apparent Kd” value (MS2 coat protein [2]; [9]) was 12.5 nM and the “apparent Kd” value (MS2 coat protein [2]; [10]) was 9.89 nM.

“UUGUGACAUGAGGAUCACCCAUGUGAGGAUAUUCUGCUUGUGGAUAGUACGACUUGAUGAAGAAGGCACGUUAU” was tested, and the “apparent Kd” value (MS2 coat protein [2]; [7]) was 34.7 nM and the “apparent Kd” value (MS2 coat protein [2]; [8]) was 33.3 nM.

With “UUUAACAAGAACGUCCUGAGUGACAAGCUACGAGGACCGGUACGGCCGCCACUCGUACCAAAACAUGAGGAUCACCCAUGUUAAA” the “apparent Kd” value (MS2 coat protein [2]; [11]) was 17.4 nM and the “apparent Kd” value (MS2 coat protein [2]; [12]) was 17.8 nM.
